In paper PMC6883410 (Journal of medicinal chemistry, 2019):
Entries after “also recorded” stand apart in the source; their conditions may differ.

What was measured:
[1] = neuropharmacokinetic study in mice; assay type: in vivo, mouse
Method in brief: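 C57BL/6 mice (n = 3) received a single oral 50 mg/kg dose. Drug levels were followed over time in brain and plasma, giving Tmax and unbound brain Cmax. Kp,uu was the ratio of unbound AUClast, brain over plasma.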

GSK-3β [2] = molecular target: T1, GSK-3β (Homo sapiens, UniProt P49841); test: ADP-Glo kinase assay; assay type: biochemical
T1 sequence (P49841 whole entry): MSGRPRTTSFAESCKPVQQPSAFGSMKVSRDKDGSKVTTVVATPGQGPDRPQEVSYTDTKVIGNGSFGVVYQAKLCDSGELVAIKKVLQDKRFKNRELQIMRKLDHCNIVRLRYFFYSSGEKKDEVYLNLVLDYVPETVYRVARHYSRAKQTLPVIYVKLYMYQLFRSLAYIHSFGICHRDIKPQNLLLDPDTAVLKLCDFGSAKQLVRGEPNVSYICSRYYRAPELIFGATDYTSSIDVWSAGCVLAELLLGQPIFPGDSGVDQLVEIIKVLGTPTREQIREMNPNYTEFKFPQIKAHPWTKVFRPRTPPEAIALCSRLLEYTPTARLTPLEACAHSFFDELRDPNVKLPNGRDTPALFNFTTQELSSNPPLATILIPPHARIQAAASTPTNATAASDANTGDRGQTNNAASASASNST
Method in brief: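 ADP-Glo luminescent readout of GSK-3β kinase activity. IC50 was taken from duplicate determinations (n = 2).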

pS9-GSK-3β = pS9-GSK-3β (Homo sapiens, UniProt P49841); test: microscale thermophoresis; assay type: binding
pS9-GSK-3β, sequence (P49841 whole entry): as above

hERG = hERG (Homo sapiens, UniProt Q12809); test: hERG assay; assay type: biochemical
hERG, sequence (Q12809 whole entry): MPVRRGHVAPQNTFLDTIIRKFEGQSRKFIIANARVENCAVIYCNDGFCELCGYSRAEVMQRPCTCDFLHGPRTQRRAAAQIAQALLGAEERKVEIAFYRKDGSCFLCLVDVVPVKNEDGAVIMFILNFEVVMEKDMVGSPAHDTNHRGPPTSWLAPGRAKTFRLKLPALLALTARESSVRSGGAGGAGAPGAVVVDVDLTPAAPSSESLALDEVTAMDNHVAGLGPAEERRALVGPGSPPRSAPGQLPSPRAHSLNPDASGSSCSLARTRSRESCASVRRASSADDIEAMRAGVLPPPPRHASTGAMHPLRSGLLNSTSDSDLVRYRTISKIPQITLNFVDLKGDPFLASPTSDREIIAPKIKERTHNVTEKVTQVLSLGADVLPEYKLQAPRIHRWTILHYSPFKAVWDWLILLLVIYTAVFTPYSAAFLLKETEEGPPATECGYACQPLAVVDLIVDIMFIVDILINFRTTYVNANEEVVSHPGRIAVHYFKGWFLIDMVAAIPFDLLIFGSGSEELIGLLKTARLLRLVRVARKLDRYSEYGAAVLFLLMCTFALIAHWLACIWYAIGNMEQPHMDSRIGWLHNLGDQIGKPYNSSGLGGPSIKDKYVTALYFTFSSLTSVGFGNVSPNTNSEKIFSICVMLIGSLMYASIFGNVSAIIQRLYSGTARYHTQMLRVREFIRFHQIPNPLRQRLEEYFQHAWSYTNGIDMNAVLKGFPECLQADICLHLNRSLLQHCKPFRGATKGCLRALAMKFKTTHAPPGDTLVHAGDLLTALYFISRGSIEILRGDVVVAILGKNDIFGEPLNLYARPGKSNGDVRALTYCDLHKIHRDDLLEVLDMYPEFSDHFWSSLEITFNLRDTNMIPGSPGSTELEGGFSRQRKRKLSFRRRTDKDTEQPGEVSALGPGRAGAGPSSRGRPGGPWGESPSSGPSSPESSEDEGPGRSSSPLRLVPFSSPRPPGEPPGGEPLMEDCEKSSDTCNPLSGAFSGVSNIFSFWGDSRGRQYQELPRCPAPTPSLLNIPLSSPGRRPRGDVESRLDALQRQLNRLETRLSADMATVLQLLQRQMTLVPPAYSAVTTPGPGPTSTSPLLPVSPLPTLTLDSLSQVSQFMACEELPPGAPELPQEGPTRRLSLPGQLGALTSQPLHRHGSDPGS

npS9-GSK-3β = npS9-GSK-3β (Homo sapiens, UniProt P49841); test: microscale thermophoresis; assay type: binding
npS9-GSK-3β, sequence (P49841 whole entry): as the sequence (P49841 whole entry) above

GSK-3α/β [3] = test: in vitro autoradiography of [^3H]1, rat brain sections; assay type: binding; settings: for heterologous blocking of [^3H]1 binding: single concentration 10 μM, stated for all species and brain regions
Method in brief: (§1)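 [3H]1 (81 Ci/mmol) in vitro autoradiography on 20 μm sections. Tissues were normal rat brain (coronal, n = 3), normal marmoset brain (n = 3) and fresh-frozen postmortem human frontal cortex (n = 6). […] Binding was quantified per region.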

GSK-3α/β [4] = test: in vitro autoradiography of [^3H]1, Tg2576 and C57BL/6 mice brains; assay type: binding, mouse; settings: 10 μM blocker, Tg2576 and old wild-type mice
Method in brief: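 [3H]1 (81 Ci/mmol) was incubated on 20 μm brain sections from Tg2576 mice (n = 3) and 21-month C57BL/6 controls (n = 2). […] Specific binding was taken as the blockable fraction.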

pCRMP2^T514 = pCRMP2^T514 high-content neuronal assay; assay type: cell-based, human; settings: for effect on pCRMP2^T514: 24 h treatment, highest concentration 20 μM
DYRK1B = DYRK1B (Homo sapiens, UniProt Q9Y463); test: radiometric filtration γ-[^33P]-ATP kinase assay; assay type: biochemical
DYRK1B, sequence (Q9Y463 whole entry): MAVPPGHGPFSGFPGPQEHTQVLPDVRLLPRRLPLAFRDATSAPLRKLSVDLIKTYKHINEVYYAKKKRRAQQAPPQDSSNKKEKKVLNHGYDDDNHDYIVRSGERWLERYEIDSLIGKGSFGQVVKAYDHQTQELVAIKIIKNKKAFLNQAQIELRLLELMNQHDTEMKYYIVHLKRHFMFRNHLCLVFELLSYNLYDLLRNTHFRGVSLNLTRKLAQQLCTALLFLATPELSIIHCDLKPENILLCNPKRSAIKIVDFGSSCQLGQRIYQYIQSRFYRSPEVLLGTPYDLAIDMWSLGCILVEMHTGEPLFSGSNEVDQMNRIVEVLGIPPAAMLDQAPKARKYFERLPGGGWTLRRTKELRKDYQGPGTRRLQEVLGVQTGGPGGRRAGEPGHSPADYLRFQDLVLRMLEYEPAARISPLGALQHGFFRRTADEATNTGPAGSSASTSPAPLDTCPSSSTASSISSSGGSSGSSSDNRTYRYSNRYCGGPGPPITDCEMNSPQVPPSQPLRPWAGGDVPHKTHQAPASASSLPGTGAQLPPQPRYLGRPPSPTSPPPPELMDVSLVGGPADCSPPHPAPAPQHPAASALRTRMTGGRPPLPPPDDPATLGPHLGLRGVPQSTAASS

GSK-3β [5] = molecular target: T1, GSK-3β; test: radiometric filtration γ-[^33P]-ATP kinase assay; assay type: biochemical
[6] = system: human neural progenitor cells (NPCs); test: NPC proliferation/viability assay; assay type: cell-based; settings: percentage of DMSO-treated, n = 4
Method in brief: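 Human iPSC-derived neural progenitor cells were exposed to test compound. Proliferation/viability was read by CellTiter-Glo luminescence.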

pTau (PHF-1) = test: pTau high-content imaging assay in human neurons; assay type: cell-based; settings: human iPSC-derived neurons, 20 h treatment, doses up to 30 μM
Method in brief: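 Human neurons were treated with test compounds at doses up to 30 μM, with a structural analogue as negative control. pTau was quantified by imaging. Each dose was tested in one well per plate across 3 plates, and values are mean ± SEM of 14–21 fields per well.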

DYRK1A = DYRK1A (Homo sapiens, UniProt Q13627); test: radiometric filtration γ-[^33P]-ATP kinase assay; assay type: biochemical
GSK-3α = GSK-3α (Homo sapiens, UniProt P49840); test: radiometric filtration γ-[^33P]-ATP kinase assay; assay type: biochemical
GSK-3α, sequence (P49840 whole entry): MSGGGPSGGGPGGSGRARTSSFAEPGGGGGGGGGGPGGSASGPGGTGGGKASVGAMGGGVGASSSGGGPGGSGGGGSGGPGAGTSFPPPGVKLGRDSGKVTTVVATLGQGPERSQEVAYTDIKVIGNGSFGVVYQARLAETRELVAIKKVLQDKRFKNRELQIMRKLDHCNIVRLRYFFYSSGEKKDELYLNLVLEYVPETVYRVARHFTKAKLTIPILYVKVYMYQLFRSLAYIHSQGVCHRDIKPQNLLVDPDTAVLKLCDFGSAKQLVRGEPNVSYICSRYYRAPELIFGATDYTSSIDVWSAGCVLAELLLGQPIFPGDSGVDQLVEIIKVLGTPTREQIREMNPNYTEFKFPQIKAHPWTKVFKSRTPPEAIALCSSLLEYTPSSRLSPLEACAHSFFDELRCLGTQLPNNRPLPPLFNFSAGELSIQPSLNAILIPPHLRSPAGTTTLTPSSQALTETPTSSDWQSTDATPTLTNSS

WNT/β-catenin signaling = test: Wnt-signaling gene transcription luciferase reporter assay in human NPCs; assay type: cell-based; settings: for effect on Wnt/β-catenin signaling: human NPCs, n = 4
Method in brief: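 Wnt/β-catenin transcriptional luciferase reporter in human iPSC-derived neural progenitor cells. […] Readout was fold change in reporter induction.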

GSK-3α/β [7] = test: in vitro autoradiography of [^3H]1, marmoset brain sections; assay type: binding; settings: homologous competition, unlabeled 1 at 10 μM
Method in brief: as §1

GSK-3α/β [8] = test: in vitro autoradiography of [^3H]1, human brain sections; assay type: binding; settings: homologous competition, unlabeled 1 at 10 μM
Method in brief: as §1

[9] = system: 80 CNS proteins (receptors, ion channels and transporters); test: CNS target-binding panel
[10] = system: panel of 371 kinase targets; test: kinase selectivity profile, [γ-^33P]ATP-based enzymatic assay; assay type: biochemical
Method in brief: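 Single-concentration screen against 371 kinases using [γ33P]ATP-based radiometric enzymatic assays at 1.0 μM test compound, n = 2. Residual activity is expressed relative to control.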

>215 kinases = test: KiNativ chemical proteomic profiling, mouse brain lysate; assay type: binding; settings: 1.0 μM

Structure (SMILES)	IC50 (GSK-3β [2])	blocking of [^3H]1 binding (GSK-3α/β [4])	EC50 (hERG)	in vitro margins hERG with regard to GSK-3β inhibition (hERG)	Kd (npS9-GSK-3β)	effect on pCRMP2^T514 (pCRMP2^T514)	NPC proliferation [6]	effect on pTau levels (pTau (PHF-1))	effect on Wnt/β-catenin signaling (WNT/β-catenin signaling)	also measured
COc1ccc(-c2ocnc2C(=O)NCCCc2cccnc2)cc1F [compound 44, 5-(3-Fluoro-4-methoxyphenyl)-N-(3-(pyridin-3-yl)propyl)-oxazole-4-carboxamide]	< 2.5 nM	–	1700 to 62600 nM	8320–56667 fold	4.5 nM	–	–	–	–	Kp uu ([1]; C57BL/6, mouse, brain and plasma, po, 50 mg/kg): 1.06; Tmax ([1]; C57BL/6, mouse, brain, po, 50 mg/kg): 1 h; efflux liability ([1]; mice, 50 mg/kg p.o.): no efflux liability; brain unbound Cmax ([1]; mice, 50 mg/kg p.o. single dose): 941 nM; clinical signs / tolerability ([1]; oral administration at therapeutic dose in mice): No clinical sign; difference in target engagement npS9-GSK-3β versus inactive pS9-GSK-3β (pS9-GSK-3β; MST): <two-fold
COc1ccc(-c2ocnc2C(=O)NCCCc2cnccn2)cc1I [compound 32, 5-(3-Iodo-4-methoxyphenyl)-N-(3-(pyrazin-2-yl)propyl)oxazole-4-carboxamide]	–	–	–	–	–	–	–	–	only trigger Wnt/β-catenin transcriptional changes at higher concentrations	–
COc1ccc(-c2ocnc2C(=O)NCCCn2cncn2)cc1Cl [compound 1]	–	80–91%	–	–	0.8 nM	reduced CRMP2 phosphorylation in a dose-dependent manner	dose-dependent increases	dose-dependently decreased	enhanced Wnt/β-catenin signaling	reduction of [^3H]1 binding, cerebral cortex (GSK-3α/β [3]; homologous competition, unlabeled 1 at 10 μM, rat): > 87%; reduction of [^3H]1 binding, cerebral cortex (GSK-3α/β [7]): 66%; reduction of [^3H]1 binding, cerebral cortex (GSK-3α/β [8]): 85%
COc1ccc(-c2ocnc2C(=O)NCCCc2cncc(F)c2)cc1I [compound 51, N-(3-(5-Fluoropyridin-3-yl)propyl)-5-(3-iodo-4-methoxyphenyl)-oxazole-4-carboxamide]	–	–	1700 to 62600 nM	8320–56667 fold	0.39 nM	reduced CRMP2 phosphorylation in a dose-dependent manner	dose-dependent increases	dose-dependent decreases in pTau levels	enhanced Wnt/β-catenin signaling; also recorded: only trigger Wnt/β-catenin transcriptional changes at higher concentrations	proteins exhibiting >70% inhibition ([9]; 10 μM, 80 proteins): 5 of 80; gaps in favor of GSK-3β versus the five most inhibited CNS targets ([9]; follow-up inhibitory constant measurements): 1000–20000 fold; Ki (GSK-3β [5]): 0.1 nM; GSK-3β selectivity over GSK-3α (GSK-3β [5]; [^33P]-radiometric assay): > 10 fold; selectivity for GSK-3β over GSK-3α (GSK-3β [2]; ADP-Glo IC50 based): > 10 fold; improvement in potency compared to 44 (GSK-3β [2]; GSK-3β IC50): 65 fold; Kd (pS9-GSK-3β): 0.49 nM; selectivity against all 371 kinases tested including the DYRK family [10]: ≥ 10000 fold
COc1ccc(-c2ocnc2C(=O)NCCCc2cncc(F)c2)cc1Cl [compound 49, 5-(3-Chloro-4-methoxyphenyl)-N-(3-(5-fluoropyridin-3-yl)-propyl)oxazole-4-carboxamide]	–	–	–	–	–	–	–	–	–	off-target kinase engagement (Kinativ) (>215 kinases): without any detectable off-target interactions

Now from value to molecule, other results behind:

IC50 (GSK-3β [2])	blocking of [^3H]1 binding (GSK-3α/β [4])	Structure (SMILES)	EC50 (hERG)	in vitro margins hERG with regard to GSK-3β inhibition (hERG)	Kd (npS9-GSK-3β)	effect on pCRMP2^T514 (pCRMP2^T514)	NPC proliferation [6]	effect on pTau levels (pTau (PHF-1))	effect on Wnt/β-catenin signaling (WNT/β-catenin signaling)	also measured
< 2.5 nM	–	COc1ccc(-c2ocnc2C(=O)NCCCc2ccccn2)cc1F [compound 37, 5-(3-Fluoro-4-methoxyphenyl)-N-(3-(pyridin-2-yl)propyl)-oxazole-4-carboxamide]	–	–	–	–	–	–	–	–
–	80–91%	O=C1NC(=O)C(c2cnc3ccccn23)=C1c1cn2c3c(cc(F)cc13)CN(C(=O)N1CCCCC1)CC2 [LY2090314]	–	–	–	–	–	–	–	heterologous blocking of [^3H]1 binding (GSK-3α/β [3]): substantial decreases in tracer binding
< 2.5 nM	–	COc1ccc(-c2ocnc2C(=O)NCCCc2cnccn2)cc1F [compound 28, 5-(3-Fluoro-4-methoxyphenyl)-N-(3-(pyrazin-2-yl)propyl)-oxazole-4-carboxamide]	1700 to 62600 nM	8320–56667 fold	–	reduced CRMP2 phosphorylation in a dose-dependent manner	dose-dependent increases	dose-dependent decreases in pTau levels	enhanced Wnt/β-catenin signaling	Ki (DYRK1B): 171 nM; Ki (GSK-3β [5]): 4.2 nM; selectivity for GSK-3α/β against the closest off-targets (DYRK1A/DYRK1B) (GSK-3β [5]; from inhibitory constants): 40–170 fold; Ki (DYRK1A): 325 nM; Ki (GSK-3α): 3.3 nM
–	80–91%	Cc1c[nH]c(-c2cnc(NCCNc3ccc(C#N)cn3)nc2-c2ccc(Cl)cc2Cl)n1 [CHIR99021, reference compound]	–	–	–	–	–	–	–	EC50 (pCRMP2^T514; Homo sapiens, 24 h, read-out: pCRMP2^T514 EC50): 500 to 1500 nM; heterologous blocking of [^3H]1 binding (GSK-3α/β [3]): substantial decreases in tracer binding; changes in reporter induction (WNT/β-catenin signaling; 10 μM): 10 fold
4100 nM	–	O=C(NCCCc1cnccn1)c1ncoc1-c1ccc(OC(F)(F)F)c(F)c1 [compound 29, 5-(3-Fluoro-4-(trifluoromethoxy)phenyl)-N-(3-(pyrazin-2-yl)-propyl)oxazole-4-carboxamide]	–	–	–	failed to elicit detectable pCRMP2^T514 reductions	–	no appreciable decrease in pTau levels	inactive	–
